# Screening results from PubChem BioAssay.
# Shown is part of a subset that was picked to be rich in hits.
# HCT116 bCat-KO – beta-catenin-lacking colon tumor cell growth suppression; HCT116 beta-catenin knockout viability, CellTiter-Glo, 60 h; stronger effect = lower value; viability, % at 10 µM; 140,000 tested, 1.5% active; AID 818;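 active means viability at or under a set limit, the compound median less 4 SD, cut at about 6% in these data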;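 further: 0% = Hyamine 1622 control at 20 µM and 100% = untreated cell control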
# Lung fibro prol – blocks proliferation of human lung fibroblasts; LL 47 human lung fibroblast viability, ATP luminescence; stronger effect = lower value; viability, % at 10 µM; 85,000 tested, 1.1% active; AID 719;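 active means viability at or below 50% in the single dose screen; inactive means viability above 50%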;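 further: compound exposure lasted 72 h before the ATP readout; 100% = median luminescence of untreated cell-only wells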
#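 test system = LL 47 human lung fibroblasts | amount = 1,150 fibroblasts seeded per well | medium = 15% FBS in IMEM | times = overnight cell rest, 72 h compound treatment at 37 °C | measured by = CellTiter-Glo luminescence measuring cellular ATP | read-out = viability percentage against median untreated-cell control | benchmarks = cell-only wells, no compound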
# H69AR growth 86K – blocks growth of human H69AR lung tumor cells | viability, % at 10 µM | H69AR lung tumor viability, ATP luminescence, 72 h; stronger effect = lower value | 85,000 tested, 6% active;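 active means viability at or below 40%; inactive means viability above 40%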;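 further: multidrug resistant small cell line overexpressing MRP-1 efflux transporter; 100% = mean luminescence of untreated control wells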
# HCT116 PTEN-null – growth suppressors of cells with PTEN tumor suppressor deletion | HCT116 PTEN-null viability, CellTiter-Glo, 60 h; stronger effect = lower value | 140,000 tested, 1.2% active | viability, % at 10 µM;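 active means viability at or below a set limit, 4 SD under the median of all tested compounds, cut at about 3.7% in these data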;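 further: PTEN knockout HCT116 line with beta catenin targeted HCT116 as companion control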
# HUVEC prolif 384 – blocks proliferation of human endothelial cells. HUVEC proliferation, CellTiter-Glo luminescence, 72 h; stronger effect = lower value. viability, % at 10 µM (by protocol). 86,000 tested, 1.1% active. AID 648;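 active means viability at or below 30%; inactive means viability above 30%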;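 further: 100% = median luminescence of DMSO-only cell control wells on each plate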
# An asterisk follows results filed as active; / = no result shown.
SMILES,HCT116 bCat-KO,Lung fibro prol,H69AR growth 86K,HCT116 PTEN-null,HUVEC prolif 384
COC(=O)C(C)Sc1nc2c(c(-c3ccc(OC)cc3)c1C#N)-c1ccccc1C2=O (configuration not stated),/,87.8,34.2*,/,55.3
CC12CCC(C(=O)Nc3cc(Cl)ccc3Cl)(C(Br)C1=O)C2(C)C (configuration not stated),90.7,/,/,87.6,/
COc1ccc(NC(=O)c2cccs2)cc1OC,102.9,105.8,107.1,80.6,97.4
COc1ccc(-c2c3c(nc4sc(C(=O)Nc5ccccc5)c(N)c24)CCC3)cc1,/,80.5,29.8*,/,43.3
Cc1ccc(-n2c(Cc3cccs3)nnc2SCC(=O)Nc2ccc(F)c(F)c2)cc1,78.0,4.0*,77.0,79.7,86.2
COc1ccc(C(NC(=O)c2c(F)c(F)c(F)c(F)c2F)c2ccccc2)cc1 (configuration not stated),1.3*,/,/,1.7*,/
CC1(C)CC(=O)c2cc(NC(=O)c3ccccc3)c(=O)oc2C1,96.5,/,/,98.3,/
COc1cc2ccc(=O)oc2c(O)c1OCC=C(C)C,79.8,99.6,36.7*,93.3,87.8
COc1ccc(-n2ncc3c(N4CCN(c5cc(C)ccc5C)CC4)ncnc32)cc1,62.1,89.0,64.2,67.3,67.2
CCCOc1cccc(C2C(C(=O)c3ccc(C)o3)=C(O)C(=O)N2CCCN(C)C)c1 (configuration not stated),/,102.2,100.7,/,100.0
COc1ccc(Nc2oc(COc3ccccc3F)nc2C#N)cc1,56.9,92.8,5.4*,54.6,86.9
CCN(CC)C(=S)SCC(=O)c1ccccc1,109.9,/,/,104.2,/
CCN(CC)S(=O)(=O)c1ccc(C)c(NC(=O)CSc2ncc(C(F)(F)F)cc2Cl)c1,93.7,/,/,94.0,/
COc1ccc(C(=O)Nc2cccc(C)c2)cc1S(=O)(=O)N1CCOCC1,77.8,98.8,89.6,91.4,92.2
Cc1ccc(S(=O)(=O)Cc2ccc(C(=O)N3CCN(c4cc(C)ccc4C)CC3)o2)cc1,34.2,72.8,17.2*,33.0,62.5
Cc1ccc(Cl)cc1N1CCN(c2cccc[n+]2C)CC1,57.5,/,/,51.6,/
COc1cc(NS(=O)(=O)c2ccc3c(c2)oc(=O)n3C)cc(OC)c1OC,31.0,92.3,26.9*,28.1,70.6
COc1ccccc1S(=O)(=O)Cc1ccc(C(=O)N2CCN(c3cccc(Cl)c3)CC2)o1,25.9,64.0,9.4*,20.6,59.2
CCN1C(=O)/C(=C2\SC(=S)N(CCCOC)C2=O)c2ccccc21,67.8,97.8,31.4*,77.9,67.5
COc1ccc2c(c1)C1CC(C)(NC(=O)C1C(=O)c1ccccc1)O2 (configuration not stated),99.9,102.2,91.6,92.5,106.9
Cc1c(C=O)c(C=O)c(C)n1Cc1ccccc1,10.2,47.8*,38.5*,9.3,51.2
CC(=O)c1c(C)[nH]c(C(=O)N2CCN(c3cc(Cl)ccc3C)CC2)c1C,20.2,54.7,17.1*,18.2,50.9
CCC(=O)N1c2ccc(C)cc2C2=NNC(=S)NC21O (configuration not stated),102.4,/,/,99.9,/
Cc1ccc(C(=O)/C=C\NCc2ccccc2)cc1,95.7,/,/,88.2,/
CCC(Sc1nnc2c3ccccc3n(CC)c2n1)C(=O)Nc1sc2c(c1C#N)CCCC2 (configuration not stated),1.4*,/,/,1.4*,/
SMILES,HCT116 bCat-KO,Lung fibro prol,H69AR growth 86K,HCT116 PTEN-null,HUVEC prolif 384
Cc1ccc2nc(N(CCCN(C)C)C(=O)c3cc4ccccc4oc3=O)sc2c1,84.4,/,/,90.2,/
Cc1ccc(Nc2ncnc3c2oc2ccccc23)cc1,89.7,98.9,53.6,90.9,81.7
CCOC(=O)c1cnn(-c2nc(C)nc3sc4c(c23)CCC4)c1N,/,81.4,105.6,/,68.0
S=C(Nc1ccccc1)Nc1nc2ccccc2n1CCOc1ccc(Cl)cc1,1.1*,/,/,0.9*,/
Nc1ccc2nc(-c3ccccc3)[nH]c2c1,80.8,99.7,33.3*,87.3,86.2
CCOC(=O)c1c(C)[nH]c(C(=O)OCC(=O)Nc2ccc(OCC)cc2)c1C,90.2,/,/,97.9,/
CCOc1cccc2c1OC(c1cc(OC)c(OC)c(OC)c1)N1N=C(c3ccc(C)o3)CC21 (configuration not stated),55.6,/,/,49.2,/
Cc1nn(-c2ccc(F)cc2)c(C)c1NS(=O)(=O)c1ccc2ccccc2c1,61.8,95.6,36.3*,52.0,77.2
CCOc1ccc(NC(=O)CC(c2ccccc2)c2ccc(F)cc2)cc1 (configuration not stated),83.3,/,/,86.6,/
CC(NC(=O)c1cccs1)c1nnc(SCc2ccc(Cl)cc2Cl)n1C (configuration not stated),93.3,/,/,93.8,/
CC(NC(=O)c1ccc(Br)cc1)c1ccccc1 (configuration not stated),84.1,/,/,87.8,/
O=C(Nc1cccc(C(F)(F)F)c1)Nc1ccc(N2CCCC2)c(S(=O)(=O)Nc2ccccc2Cl)c1,1.5*,/,/,1.5*,/
Cc1ccc2nc(N/N=C\c3ccc([N+](=O)[O-])o3)nc(-c3ccccc3)c2c1,2.1*,89.9,12.7*,3.0*,51.4
Cc1cc(=O)oc2cc(OCC(=O)N3CC(C)OC(C)C3)ccc12 (configuration not stated),92.3,104.3,93.2,102.3,94.0
O=C(NNC(=O)C(c1ccccc1)c1ccccc1)c1cccs1,101.7,/,/,100.0,/
CCOC(=O)c1c(NC(=O)c2cc(C3CC3)on2)sc2c1CCCC2,/,112.3,96.2,/,103.3
O=C1/C(=C\c2cccnc2)Sc2ccccc21,65.4,/,/,62.6,/
CCOC(=O)N1CCC(NC(=O)c2ccc3c(c2)N(Cc2ccc(C)cc2)CCS3)CC1,70.0,75.2,37.8*,78.3,67.6
CCOc1ccc(C(=O)C(CN2CCOCC2)c2ccccc2)cc1 (configuration not stated),3.1*,/,/,2.7*,/
CCCCCCCCCCCCCCCC[n+]1ccc(/C=N/O)cc1,0.9*,/,/,1.0*,/
O=S(=O)(Nc1cccc(-c2nc3cccnc3s2)c1)c1ccc2c(c1)OCCO2,84.3,103.6,79.8,72.7,78.0
COc1ccc(NS(=O)(=O)c2cc(OC)ccc2NC(=O)c2cc(C)oc2C)cc1,22.3,67.1,21.4*,27.0,56.1
CC1CCc2ccc(F)cc2N1S(=O)(=O)c1cccs1 (configuration not stated),43.8,89.2,27.4*,45.8,83.2
O=C(Nc1nnc(-c2ccccc2)s1)c1cc(S(=O)(=O)N2CCOCC2)c(Cl)cc1Cl,34.8,92.6,10.0*,64.9,46.5
Cc1ccc(S(=O)(=O)/C(C#N)=C/c2c(Oc3ccc(Cl)cc3)nc3c(C)cccn3c2=O)cc1,2.7*,/,/,2.0*,/
O=C(Nc1ccccc1)OC1CCC2CC1CCC2OC(=O)Nc1ccccc1 (configuration not stated),36.1,/,/,37.7,/
O=C(CSc1nc2c(c(C(F)(F)F)n1)CCc1ccccc1-2)NCc1ccco1,77.3,107.7,30.2*,50.6,75.0
Cc1cc(OC(=O)c2ccc(Cl)cc2Cl)nc(C)n1,92.4,/,/,108.3,/
N/C(=N\OC(=O)/C=C/c1ccccc1)c1ccccc1,92.8,105.0,38.7*,98.8,83.2
